Laboratory results reported in ChEMBL document CHEMBL2385063, “Identification of 2-(2-(1-naphthoyl)-8-fluoro-3,4-dihydro-1H-pyrido[4,3-b]indol-5(2H)-yl)acetic acid (setipiprant/ACT-129968), a potent, selective, and orally bioavailable chemoattractant receptor-homologous molecule expressed on Th2 cells (CRTH2) antagonist” (J Med Chem, 2013).
In brackets after ≈: the same amount, converted by molar mass. Activity calls are given as the source filed them. No cut-off for these calls is given here.

target: Cytochrome P450 2D6 (Homo sapiens, UniProt P10635); assay: Inhibition of CYP2D6 in human liver microsomes assessed as dextromethorphan O-demethylation by LC-MS/MS analysis; assay type: ADME, Microsome; details: not given
Sequence (P10635 whole entry): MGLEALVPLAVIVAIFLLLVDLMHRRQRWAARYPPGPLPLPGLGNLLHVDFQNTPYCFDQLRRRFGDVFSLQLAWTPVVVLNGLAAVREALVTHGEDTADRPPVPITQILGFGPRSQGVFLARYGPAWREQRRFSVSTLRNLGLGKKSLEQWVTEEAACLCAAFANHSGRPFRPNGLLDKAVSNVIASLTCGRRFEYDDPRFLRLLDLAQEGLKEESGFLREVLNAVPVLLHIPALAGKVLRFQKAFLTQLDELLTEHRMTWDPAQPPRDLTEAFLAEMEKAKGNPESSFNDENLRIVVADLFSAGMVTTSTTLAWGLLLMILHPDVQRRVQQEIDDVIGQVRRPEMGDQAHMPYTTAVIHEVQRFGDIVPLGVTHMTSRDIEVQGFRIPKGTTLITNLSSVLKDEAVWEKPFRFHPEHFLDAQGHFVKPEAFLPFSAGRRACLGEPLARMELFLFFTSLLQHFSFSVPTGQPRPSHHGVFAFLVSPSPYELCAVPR

IC50 [µM]	Structure (SMILES)
> 50	O=C(O)Cn1c2c(c3cc(F)ccc31)CN(C(=O)Cc1cccc3ccccc13)CC2
> 50	CCc1ccc(-c2ccc(C(=O)N3CCc4c(c5ccccc5n4CC(=O)O)C3)cc2)cc1

target: T1, Prostaglandin D2 receptor 2 (Homo sapiens) (UniProt Q9Y5Y4); assay: Selectivity factor, ratio of IC50 for recombinant human CRTH2 receptor in presence of human serum albumin to IC50 for recombinant human CRTH2 receptor in absence of human serum albumin; details: not given
T1 sequence (whole entry): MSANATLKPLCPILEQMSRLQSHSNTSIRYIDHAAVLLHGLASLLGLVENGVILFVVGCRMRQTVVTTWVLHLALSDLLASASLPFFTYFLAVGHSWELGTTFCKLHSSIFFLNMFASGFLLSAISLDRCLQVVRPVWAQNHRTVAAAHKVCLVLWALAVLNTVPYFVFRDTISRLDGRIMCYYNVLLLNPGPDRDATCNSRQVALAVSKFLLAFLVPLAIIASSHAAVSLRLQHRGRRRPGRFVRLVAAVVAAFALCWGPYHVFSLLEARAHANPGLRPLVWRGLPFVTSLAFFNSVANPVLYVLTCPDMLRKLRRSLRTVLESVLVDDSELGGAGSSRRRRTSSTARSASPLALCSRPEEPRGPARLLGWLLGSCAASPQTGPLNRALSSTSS
How it was run: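 Competitive [³H]PGD₂ (2.5 nM) displacement on membranes from HEK-293 cells stably expressing hCRTh2. Buffer C was 50 mM Tris, pH 7.4, 100 mM NaCl, 1 mM EDTA and 0.1% BSA, run with or without 0.5% HSA. Membrane was 80 μg protein/well, incubated 90 min at room temperature, then filtered and counted by scintillation. Nonspecific binding was taken with 10 μM PGD₂. f_HSA = IC₅₀(HSA)/IC₅₀(buffer).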

Ratio IC50	Structure (SMILES)
45	O=C(O)Cn1c2c(c3cc(F)ccc31)CN(C(=O)Cc1cccc3ccccc13)CC2
2	CCc1ccc(-c2ccc(C(=O)N3CCc4c(c5ccccc5n4CC(=O)O)C3)cc2)cc1

target: T2, Chemoattractant receptor-homologous molecule expressed on Th2 cells (Cavia porcellus) (UniProt Q56D28); assay: Antagonist activity at guinea pig CRTH2 receptor assessed as inhibition of calcium flux by cell-based FLIPR assay; assay type: functional; details: not given
T2 sequence (whole entry): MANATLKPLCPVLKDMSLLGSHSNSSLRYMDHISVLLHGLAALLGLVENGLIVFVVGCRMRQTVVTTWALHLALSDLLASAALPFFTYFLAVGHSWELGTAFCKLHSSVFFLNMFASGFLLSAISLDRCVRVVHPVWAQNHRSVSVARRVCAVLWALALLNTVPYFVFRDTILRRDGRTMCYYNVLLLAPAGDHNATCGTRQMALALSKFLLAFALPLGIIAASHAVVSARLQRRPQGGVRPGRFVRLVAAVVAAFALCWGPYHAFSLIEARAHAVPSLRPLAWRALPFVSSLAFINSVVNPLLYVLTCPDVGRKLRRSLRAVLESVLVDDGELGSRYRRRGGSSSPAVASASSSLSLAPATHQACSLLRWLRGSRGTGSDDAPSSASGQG

inhibition	Structure (SMILES)
Active	O=C(O)Cn1c2c(c3cc(F)ccc31)CN(C(=O)Cc1cccc3ccccc13)CC2
Active	CCc1ccc(-c2ccc(C(=O)N3CCc4c(c5ccccc5n4CC(=O)O)C3)cc2)cc1

test system: not listed separately; assay: Solubility of the compound in aqueous buffer at pH 4; assay type: physicochemical; details: not given
How it was run: (§1)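 Compound was stirred in water, 60 mM citrate buffer pH 4 or 70 mM phosphate buffer pH 7 at 300 rpm, 25 °C, for 24 h. The mixture was filtered, and the filtrate concentration was measured by HPLC-UV at 250 nm against a calibration curve.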

solubility [µg/mL]	Structure (SMILES)
21 (≈ 50.4 µM)	O=C(O)Cn1c2c(c3cc(F)ccc31)CN(C(=O)Cc1cccc3ccccc13)CC2
1 (≈ 2.28 µM)	CCc1ccc(-c2ccc(C(=O)N3CCc4c(c5ccccc5n4CC(=O)O)C3)cc2)cc1

test system: not listed separately; assay: n-octanol-KH2PO4-Na2HPO4 buffer partition coefficient, log D of the compound at pH 7.4 by shake flask method; assay type: physicochemical; details: not given

logD	Structure (SMILES)
0.2	O=C(O)Cn1c2c(c3cc(F)ccc31)CN(C(=O)Cc1cccc3ccccc13)CC2
1.8	CCc1ccc(-c2ccc(C(=O)N3CCc4c(c5ccccc5n4CC(=O)O)C3)cc2)cc1

test system: not listed separately; assay: Elimination half life in human plasma at 1 mM by HR-LC-MS analysis; assay type: ADME, cell-free; details: read-out: beta t1/2

half-life [h]	Structure (SMILES)
> 4	O=C(O)Cn1c2c(c3cc(F)ccc31)CN(C(=O)Cc1cccc3ccccc13)CC2
> 4	CCc1ccc(-c2ccc(C(=O)N3CCc4c(c5ccccc5n4CC(=O)O)C3)cc2)cc1

test system: not listed separately; assay: Intrinsic clearance in rat liver microsomes measured per mg of protein at 1 uM by LC/MS-MS analysis; assay type: ADME, Microsome; details: read-out: CLH

microsomal CLint at 1 µM [µL/min/mg]	Structure (SMILES)
63	O=C(O)Cn1c2c(c3cc(F)ccc31)CN(C(=O)Cc1cccc3ccccc13)CC2
31	CCc1ccc(-c2ccc(C(=O)N3CCc4c(c5ccccc5n4CC(=O)O)C3)cc2)cc1

test system: not listed separately; assay: Half life in simulated gastric fluid at 2 uM by LC-MS analysis; assay type: physicochemical; details: not given
How it was run: (§2)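 Compounds were incubated in simulated gastric fluid for 1 h or simulated intestinal fluid for 4 h. Unchanged parent was quantified by LC-MS.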

half-life at 2 µM [h]	Structure (SMILES)
> 1	O=C(O)Cn1c2c(c3cc(F)ccc31)CN(C(=O)Cc1cccc3ccccc13)CC2
> 1	CCc1ccc(-c2ccc(C(=O)N3CCc4c(c5ccccc5n4CC(=O)O)C3)cc2)cc1

test system: not listed separately; assay: Intrinsic clearance in human liver microsomes measured per mg of protein at 1 uM by LC/MS-MS analysis; assay type: ADME, Microsome; details: read-out: CLH

microsomal CLint at 1 µM [µL/min/mg]	Structure (SMILES)
6	O=C(O)Cn1c2c(c3cc(F)ccc31)CN(C(=O)Cc1cccc3ccccc13)CC2
85	CCc1ccc(-c2ccc(C(=O)N3CCc4c(c5ccccc5n4CC(=O)O)C3)cc2)cc1

target: T3, Prostaglandin D2 receptor 2 (Mus musculus) (UniProt Q9Z2J6); assay: Antagonist activity at mouse CRTH2 receptor assessed as inhibition of calcium flux by cell-based FLIPR assay; assay type: functional; details: not given
T3 sequence (whole entry): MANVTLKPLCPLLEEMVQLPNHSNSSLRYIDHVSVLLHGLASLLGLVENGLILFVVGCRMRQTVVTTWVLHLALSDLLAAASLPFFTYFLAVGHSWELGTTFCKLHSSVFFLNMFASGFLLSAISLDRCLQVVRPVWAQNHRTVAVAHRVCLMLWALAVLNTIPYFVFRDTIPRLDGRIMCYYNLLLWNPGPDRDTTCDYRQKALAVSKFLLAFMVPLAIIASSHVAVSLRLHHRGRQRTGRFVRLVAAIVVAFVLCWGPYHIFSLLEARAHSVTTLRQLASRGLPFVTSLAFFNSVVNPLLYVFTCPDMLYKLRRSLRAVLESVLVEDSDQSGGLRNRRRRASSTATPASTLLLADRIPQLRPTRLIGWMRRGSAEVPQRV

inhibition	Structure (SMILES)
Active	O=C(O)Cn1c2c(c3cc(F)ccc31)CN(C(=O)Cc1cccc3ccccc13)CC2
Active	CCc1ccc(-c2ccc(C(=O)N3CCc4c(c5ccccc5n4CC(=O)O)C3)cc2)cc1

test system: not listed separately; assay: Elimination half life in Sprague-Dawley rat plasma at 1 mM by HR-LC-MS analysis; assay type: ADME, cell-free; details: read-out: beta t1/2

half-life [h]	Structure (SMILES)
> 4	O=C(O)Cn1c2c(c3cc(F)ccc31)CN(C(=O)Cc1cccc3ccccc13)CC2
> 4	CCc1ccc(-c2ccc(C(=O)N3CCc4c(c5ccccc5n4CC(=O)O)C3)cc2)cc1

target: Cytochrome P450 2C9 (Homo sapiens, UniProt P11712); assay: Inhibition of CYP2C9 in human liver microsomes assessed as diclofenac 4'-hydroxylation by LC-MS/MS analysis; assay type: ADME, Microsome; details: not given
Sequence (P11712 whole entry): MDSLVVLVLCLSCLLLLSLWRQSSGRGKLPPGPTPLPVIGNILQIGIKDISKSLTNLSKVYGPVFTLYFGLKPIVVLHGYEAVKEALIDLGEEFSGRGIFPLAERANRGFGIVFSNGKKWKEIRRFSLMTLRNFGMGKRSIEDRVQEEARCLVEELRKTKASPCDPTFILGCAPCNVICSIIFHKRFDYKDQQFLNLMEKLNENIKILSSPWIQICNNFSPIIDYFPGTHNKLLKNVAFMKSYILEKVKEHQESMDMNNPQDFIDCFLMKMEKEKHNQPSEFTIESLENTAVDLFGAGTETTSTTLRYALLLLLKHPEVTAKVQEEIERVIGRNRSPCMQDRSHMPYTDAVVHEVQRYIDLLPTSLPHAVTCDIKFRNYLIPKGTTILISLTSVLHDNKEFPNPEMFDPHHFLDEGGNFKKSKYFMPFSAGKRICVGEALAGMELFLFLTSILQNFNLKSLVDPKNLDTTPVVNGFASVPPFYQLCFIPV

IC50 [µM]	Structure (SMILES)
16	O=C(O)Cn1c2c(c3cc(F)ccc31)CN(C(=O)Cc1cccc3ccccc13)CC2
14	CCc1ccc(-c2ccc(C(=O)N3CCc4c(c5ccccc5n4CC(=O)O)C3)cc2)cc1

test system: not listed separately; assay: Solubility of the compound in aqueous buffer at pH 7; assay type: physicochemical; details: not given; how it was run: as §1

solubility [µg/mL]	Structure (SMILES)
560 (≈ 1340 µM)	O=C(O)Cn1c2c(c3cc(F)ccc31)CN(C(=O)Cc1cccc3ccccc13)CC2
30 (≈ 68.4 µM)	CCc1ccc(-c2ccc(C(=O)N3CCc4c(c5ccccc5n4CC(=O)O)C3)cc2)cc1

test system: not listed separately; assay: Intrinsic clearance in rat hepatocytes measured per 10^6 cells at 1 uM by LC/MS-MS analysis; assay type: ADME, cell-based, Hepatocyte; details: read-out: CLH

hepatocyte CLint at 1 µM [µL/min/1e6 cells]	Structure (SMILES)
5.3	CCc1ccc(-c2ccc(C(=O)N3CCc4c(c5ccccc5n4CC(=O)O)C3)cc2)cc1

test system: not listed separately; assay: Half life in simulated intestinal fluid at 2 uM by LC-MS analysis; assay type: physicochemical; details: not given; how it was run: as §2

half-life at 2 µM [h]	Structure (SMILES)
> 4	O=C(O)Cn1c2c(c3cc(F)ccc31)CN(C(=O)Cc1cccc3ccccc13)CC2
> 4	CCc1ccc(-c2ccc(C(=O)N3CCc4c(c5ccccc5n4CC(=O)O)C3)cc2)cc1

target: T4, Prostaglandin D2 receptor 2 (Homo sapiens, UniProt Q9Y5Y4); assay: Antagonist activity at CRTH2 receptor in human eosinophils assessed as inhibition of PGD2-induced cell shape change incubated for 1 hr prior to PGD2 induction measured after 5 mins by FACS flow cytometric analysis in presence of human plasma; details: in the assay text read “incubated for 10 mins” for “incubated for 1 hr”
T4 sequence (Q9Y5Y4 whole entry): T1 sequence (whole entry)
How it was run: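 Polymorphonuclear cells isolated from healthy-donor blood on a Polymorphprep gradient (500g, 30 min), erythrocytes lysed hypotonically. Cells stained 1 h with CD49d-APC, mixed with human plasma, preincubated with antagonist, then stimulated with 15 nM PGD2 for 5 min at 37 °C. Fixed in cold 1% paraformaldehyde. Eosinophils gated by CD49d/SSC; activation read as % cells with raised forward scatter.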

IC50 [µM]	Structure (SMILES)
0.275	O=C(O)Cn1c2c(c3cc(F)ccc31)CN(C(=O)Cc1cccc3ccccc13)CC2
0.24	CCc1ccc(-c2ccc(C(=O)N3CCc4c(c5ccccc5n4CC(=O)O)C3)cc2)cc1

test system: not listed separately; assay: Protein binding in plasma (unknown origin); assay type: ADME, cell-free; details: read-out: PPB

fraction unbound	Structure (SMILES)
< 0.03	O=C(O)Cn1c2c(c3cc(F)ccc31)CN(C(=O)Cc1cccc3ccccc13)CC2
< 0.03	CCc1ccc(-c2ccc(C(=O)N3CCc4c(c5ccccc5n4CC(=O)O)C3)cc2)cc1

target: Cytochrome P450 3A4 (Homo sapiens, UniProt P08684); assay: Inhibition of CYP3A4 in human liver microsomes assessed as midazolam-1'-hydroxylation by LC-MS/MS analysis; assay type: ADME, Microsome; details: not given
Sequence (P08684 whole entry): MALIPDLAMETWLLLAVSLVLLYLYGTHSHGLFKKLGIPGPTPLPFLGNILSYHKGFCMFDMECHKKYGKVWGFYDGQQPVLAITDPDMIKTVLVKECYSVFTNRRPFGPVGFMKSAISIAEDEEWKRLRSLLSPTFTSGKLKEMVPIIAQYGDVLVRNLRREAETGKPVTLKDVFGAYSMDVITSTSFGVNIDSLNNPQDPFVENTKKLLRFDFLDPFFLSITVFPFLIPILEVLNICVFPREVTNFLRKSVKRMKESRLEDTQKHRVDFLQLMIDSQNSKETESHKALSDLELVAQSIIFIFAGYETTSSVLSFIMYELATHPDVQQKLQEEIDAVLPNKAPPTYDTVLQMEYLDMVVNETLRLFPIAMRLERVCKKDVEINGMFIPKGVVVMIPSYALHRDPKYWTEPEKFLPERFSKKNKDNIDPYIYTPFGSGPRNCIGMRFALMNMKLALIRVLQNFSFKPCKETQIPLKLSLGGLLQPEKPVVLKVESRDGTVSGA

IC50 [µM]	Structure (SMILES)
> 50	O=C(O)Cn1c2c(c3cc(F)ccc31)CN(C(=O)Cc1cccc3ccccc13)CC2
> 50	CCc1ccc(-c2ccc(C(=O)N3CCc4c(c5ccccc5n4CC(=O)O)C3)cc2)cc1
